Results reported in ChEMBL document CHEMBL1137689, “Amines and oximes derived from deoxybenzoins as Helicobacter pylori urease inhibitors” (Eur J Med Chem, 2009).
The source made the active and inactive calls. The calls are words filed in the database; no cut-off is given here.

What was measured:
[1] = target: Urease subunit alpha/Urease subunit beta (Helicobacter pylori (strain ATCC 700392 / 26695) (Campylobacterpylori)) (UniProt P69996+P14916); assay: Inhibition of Helicobacter pylori ATCC 43504 urease assessed as ammonia production at 400 ug/mL by indophenol method
Outline: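 Crude urease prepared from H. pylori ATCC 43504 grown 24 h at 37 °C in brucella broth with 10% heat-inactivated horse serum, microaerobic (5% O2, 10% CO2, 85% N2). Cells washed in PBS pH 7.4, stored -80 °C; urease in equal-volume glycerol kept at 4 °C. Enzyme (4U) preincubated with compound 3 h at room temperature; ammonia production read by indophenol method; percent inhibition.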

[2] = target: Urease subunit alpha/Urease subunit beta (Helicobacter pylori (strain ATCC 700392 / 26695) (Campylobacterpylori), UniProt P69996); assay: Inhibition of Helicobacter pylori ATCC 43504 urease assessed as ammonia production by indophenol method
Outline: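 Crude urease from H. pylori cells, grown 24 h at 37 °C microaerobically (5% O2, 10% CO2, 85% N2) in brucella broth with 10% heat-inactivated horse serum. Cells were washed in PBS pH 7.4 and stored at -80 °C; the extract was kept 1:1 in glycerol at 4 °C. Enzyme (4U) was preincubated with compound 3 h at room temperature. Percent inhibition was screened at 400 µg/mL; IC50 also determined.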

Urease subunit alpha/Urease subunit beta (Helicobacter pylori (strain ATCC 700392 / 26695) (Campylobacterpylori)), sequence (P14916 whole entry, looked up): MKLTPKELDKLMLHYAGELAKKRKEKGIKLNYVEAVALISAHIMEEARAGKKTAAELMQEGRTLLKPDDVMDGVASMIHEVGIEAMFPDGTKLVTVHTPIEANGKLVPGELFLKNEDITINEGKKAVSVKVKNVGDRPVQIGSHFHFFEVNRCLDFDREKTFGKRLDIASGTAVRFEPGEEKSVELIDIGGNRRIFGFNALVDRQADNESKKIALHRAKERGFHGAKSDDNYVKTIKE
Urease subunit alpha/Urease subunit beta (Helicobacter pylori (strain ATCC 700392 / 26695) (Campylobacterpylori)), sequence (P69996 whole entry, looked up): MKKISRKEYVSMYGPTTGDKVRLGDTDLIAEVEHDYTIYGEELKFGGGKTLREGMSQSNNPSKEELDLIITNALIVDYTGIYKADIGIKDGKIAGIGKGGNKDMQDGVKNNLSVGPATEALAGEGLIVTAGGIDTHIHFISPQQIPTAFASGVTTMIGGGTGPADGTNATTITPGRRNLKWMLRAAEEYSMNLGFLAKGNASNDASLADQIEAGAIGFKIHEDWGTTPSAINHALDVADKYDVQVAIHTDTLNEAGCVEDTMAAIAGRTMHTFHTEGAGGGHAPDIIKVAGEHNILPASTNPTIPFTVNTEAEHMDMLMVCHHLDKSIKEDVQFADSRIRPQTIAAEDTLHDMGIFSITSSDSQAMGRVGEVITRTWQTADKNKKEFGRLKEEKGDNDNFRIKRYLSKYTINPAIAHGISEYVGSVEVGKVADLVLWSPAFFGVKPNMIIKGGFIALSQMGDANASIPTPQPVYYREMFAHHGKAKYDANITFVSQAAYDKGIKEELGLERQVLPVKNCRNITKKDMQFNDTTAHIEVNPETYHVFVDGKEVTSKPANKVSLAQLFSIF
Urease subunit alpha/Urease subunit beta, sequence (P69996 whole entry): as the sequence (P69996 whole entry, looked up) above
Urease subunit alpha/Urease subunit beta, sequence (P14916 whole entry, further chain): as the sequence (P14916 whole entry, looked up) above

SMILES | inhibition [1] | IC50 [2]
O=C(Cc1ccc(F)cc1)c1ccc(O)cc1O | 16% | –
O/N=C(\Cc1ccc(F)cc1)c1ccc(O)c(O)c1O | 55% | –
COc1cc(O)c(C(N)Cc2ccc(OO)cc2)c(OC)c1 (stereo unspecified) | inactive | –
NC(Cc1ccc(F)cc1)c1ccc(O)cc1O (stereo unspecified) | 48% | –
NC(Cc1ccc(O)cc1)c1c(O)cc(O)cc1O (stereo unspecified) | 28% | –
O/N=C(/Cc1ccc(F)cc1)c1ccc(O)cc1O | 23% | –
COc1cc(O)c(/C(Cc2ccc(OO)cc2)=N/O)c(OC)c1 | 15% | –
COc1c(O)cc(O)c(/C(Cc2ccc(O)cc2)=N/O)c1O | 38% | –
O/N=C(\Cc1ccc(O)cc1)c1c(O)cc(O)cc1O | 13% | –
O=C(Cc1ccc(O)cc1)c1c(O)cc(O)cc1O | inactive | –
O=C(Cc1ccc([N+](=O)[O-])cc1)c1ccc(O)cc1O | inactive | –
O/N=C(\Cc1ccc(O)cc1)c1ccc(O)c(O)c1 | 62% | –
O/N=C(/Cc1ccc(O)cc1)c1ccc(O)c(O)c1O | 73% | –
COc1ccc(C/C(=N/O)c2ccc(OC)c(OC)c2OC)cc1 | inactive | –
COc1cc(O)c(C(=O)Cc2ccc(OO)cc2)c(OC)c1 | inactive | –
COc1ccc(CC(N)c2ccc(O)cc2O)cc1 (stereo unspecified) | 73% | –
NC(Cc1ccc([N+](=O)[O-])cc1)c1ccc(O)cc1O (stereo unspecified) | inactive | –
COc1ccc(C/C(=N\O)c2ccc(O)cc2O)cc1 | 36% | –
COc1ccc(CC(=O)c2ccc(OC)c(OC)c2OC)cc1 | inactive | –
CC(=O)NO [ACETOHYDROXAMIC ACID] | – | 11 µM
O=[N+]([O-])c1ccc(C/C(=N/O)c2ccc(O)cc2O)cc1 | inactive | –
O=C(Cc1ccc(F)cc1)c1ccc(O)c(O)c1O | 44% | –
COc1ccc(CC(=N)c2ccc(OC)c(OC)c2OC)cc1 | 11% | –
NC(Cc1ccc(F)cc1)c1ccc(O)c(O)c1O (stereo unspecified) | 80% | –
NC(Cc1ccc(O)cc1)c1ccc(O)c(O)c1O (stereo unspecified) | 97.3% | 47 µM
